# Experimental data taken from PMC4291883 (Asian Journal of Andrology, 2014).
# “Also recorded” adds a separate entry of the source. Residues, ends and D or L forms follow the SMILES beside them.
# What was measured:
# [1] = system: intracavernous pressure in anesthetized rats; experiment: Monitoring of intracavernous pressure; assay type: in vivo, male Wistar rats; settings: for ICP effect compared with U-II and/or P5U (in words): comparison between the peptides; for effect on ICP / penile erection (in words): lowest dose
# Outline: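 Male Wistar rats (200–250 g) under i.p. urethane (1 g kg−1); carotid catheter records systemic pressure; 26-gauge needle through right crus into the cavernosal space records ICP; injections via the other crus. Test compound given at 0.03, 0.1, 0.3 and 1 nmol in 50 μl saline, next dose ≥5 min after return to baseline; ACh 5 nmol ends each run. Read-outs are ΔICP (mmHg) and AUC (mmHg × s); mean ± s.e.m., 5–7 experiments; ANOVA with Bonferroni post-test.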
# rat thoracic aorta = biological target: T1, rat thoracic aorta (Rattus norvegicus, UniProt P49684); settings: comparison of U-II, P5U and UPG84
# T1 sequence (P49684 1-386): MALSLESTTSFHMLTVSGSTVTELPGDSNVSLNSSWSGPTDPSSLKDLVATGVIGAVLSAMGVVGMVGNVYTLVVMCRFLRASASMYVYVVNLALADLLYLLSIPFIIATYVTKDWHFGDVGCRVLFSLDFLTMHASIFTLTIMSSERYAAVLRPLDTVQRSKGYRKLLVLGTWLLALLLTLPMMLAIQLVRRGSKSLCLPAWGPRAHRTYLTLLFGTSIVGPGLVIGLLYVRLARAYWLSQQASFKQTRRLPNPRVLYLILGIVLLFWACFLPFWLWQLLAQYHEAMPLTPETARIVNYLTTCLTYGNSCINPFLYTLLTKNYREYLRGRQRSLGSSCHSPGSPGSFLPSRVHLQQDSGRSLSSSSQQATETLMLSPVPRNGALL
# Outline: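 Thoracic aorta from male Wistar rats (200–250 g) killed under anaesthesia was cut helically into two parallel strips and the endothelium rubbed off. Strips were held in bicarbonate salt solution at 37°C gassed with 95% O2/5% CO2, 5 mN load, isotonic recording. After 60 min equilibration they were checked with noradrenaline 1 μmol l−1 and re-equilibrated 60 min. Cumulative concentration-response curves were fitted by sigmoidal regression; EC50 expressed as pD2 (−log EC50).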
# vascular smooth muscle = settings: cited from earlier work
# [2] = system: human corpus cavernosum strips; settings: cited from earlier work
# [3] = system: intracavernous pressure in rats; settings: intracavernous administration in rats; cited from earlier work
compound,measurement,setting,value
"CC(C)[C@H](NC(=O)[C@@H]1CSSC(C)(C)[C@H](NC(=O)[C@@H](N)CC(=O)O)C(=O)N[C@@H](Cc2ccccc2)C(=O)N[C@@H](Cc2c[nH]c3ccccc23)C(=O)N[C@@H](CCCCN)C(=O)N[C@@H](Cc2ccc(O)cc2)C(=O)N1)C(=O)O [P5U, H-Asp-c[Pen-Phe-Trp-Lys-Tyr-Cys]-Val-OH] (HELM PEPTIDE1{D.[Pen].F.W.K.Y.C.V}$PEPTIDE1,PEPTIDE1,2:R3-7:R3$$$V2.0)","increase in ICP, area under the curve","[1]; 0.1 nmol intracavernous, 50 μl saline, urethane anesthesia, mean ± s.e.m., n = 7",73.95 ± 7.312 mmHg × s
same,ICP effect compared with U-II 0.3 nmol (in words),"[1]; 0.1 nmol intracavernous, compared with U-II at 0.3 nmol per rat",comparable to the effect elicited by U-II at a dose of 0.3 nmol; also recorded: not statistically different from the effect elicited by U-II at a dose of 0.3 nmol per rat
same,ICP effect compared with U-II and/or P5U (in words),[1]; 0.03–1 nmol intracavernous,elicited a significant increase in ICP as compared to U-II
same,delta of increase in ICP (in words),"[1]; 0.03–1 nmol intracavernous, delta in mmHg",displays the same profile of the area under the curve
same,effect on ICP (in words),"[1]; doses of 0.1, 0.3 and 1 nmol intracavernous",significantly raises ICP
same,effect on ICP / penile erection (in words),[1]; 0.03 nmol intracavernous,did not affect the ICP
same,agonist activity / potency (in words),rat thoracic aorta,higher activity (pD2) when compared to the endogenous ligand U-II
"CC(C)[C@H](NC(=O)[C@@H]1CSSC[C@H](NC(=O)[C@H](CC(=O)O)NC(=O)[C@@H]2CCCN2C(=O)[C@@H](NC(=O)[C@@H](N)CCC(=O)O)[C@@H](C)O)C(=O)N[C@@H](Cc2ccccc2)C(=O)N[C@@H](Cc2c[nH]c3ccccc23)C(=O)N[C@@H](CCCCN)C(=O)N[C@@H](Cc2ccc(O)cc2)C(=O)N1)C(=O)O [U-II, H-Glu-Thr-Pro-Asp-c[Cys-Phe-Trp-Lys-Tyr-Cys]-Val-OH]",vasoconstrictor potency (in words),vascular smooth muscle,most potent vasoconstrictor compound identified
same,ICP effect (in words),[1]; 0.1 nmol intracavernous,already detectable
same,relaxation of human corpus cavernosum (in words),[2],relaxes human corpus cavernosum strips in endothelium-and NO-dependent manner
same,ICP increase (in words),[3],dose-dependent increase in intracavernous pressure (ICP)
"CC(C)[C@H](NC(=O)[C@@H]1CSSC(C)(C)[C@H](NC(=O)[C@@H](N)CC(=O)O)C(=O)N[C@@H](Cc2ccccc2)C(=O)N[C@H](Cc2c[nH]c3ccccc23)C(=O)N[C@@H](CCCN)C(=O)N[C@@H](Cc2ccc(N)cc2)C(=O)N1)C(=O)O [UPG84, H-Asp-c[Pen-Phe-DTrp-Orn-(pNH2) Phe-Cys]-Val-OH] (HELM PEPTIDE1{D.[Pen].F.[dW].[Orn].[Nc1ccc(C[C@H](N[*:1])C(=O)[*:2])cc1].C.V}$PEPTIDE1,PEPTIDE1,2:R3-7:R3$$$V2.0)",ICP effect compared with P5U 1 nmol (in words),"[1]; 0.03 nmol intracavernous, compared with P5U at 1 nmol",comparable to the penile erection induced by P5U at the dose of 1 nmol
same,"ICP effect compared with highest dose of U-II, 1 nmol (in words)","[1]; 0.03 nmol intracavernous, compared with U-II at 1 nmol",showed an effect similar to the highest dose of U-II (1 nmol); also recorded: comparable profile to that elicited by the highest dose of U-II (1 nmol); also recorded: comparable to the highest tested dose of U-II (1 nmol)
same,ICP effect compared with U-II and/or P5U (in words),[1]; 0.03–1 nmol intracavernous,"caused a significant increase in ICP compared to the endogenous ligand, U-II, and to P5U; also recorded: even more effective than P5U"
same,effect on ICP / penile erection (in words),[1]; 0.03 nmol intracavernous,"induced a prominent penile erection in rat; also recorded: elicited a marked increase in ICP, expressed as area, compared with vehicle"
same,agonist activity / potency (in words),rat thoracic aorta,"showed the highest activity compared with the endogenous ligand, U-II, or P5U; also recorded: more potent than U-II or P5U"
